# Values joined by “and” are separate entries in the source; they are usually repeats but may differ in a detail not shown here. Equal values may be shown once. “Also recorded” adds a separate entry of the source.
# Assays:
# Jak1 = Jak1 (Homo sapiens, UniProt P23458); assay: Inhibition of catalytic domain activity, Jak1; type: biochemical
# Method in brief: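 Z′-LYTE biochemical kinase assay run by the vendor per manufacturer's protocol. Each kinase plate carried 0%/100% phosphorylation and 0%/100% inhibition controls. Development-reaction and compound-fluorescence interference controls at each compound concentration. n = 1 per kinase.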
# RSK2 = RSK2 (Homo sapiens, UniProt P51812); assay: IC50 for kinases of potential cross-over; type: biochemical
# Chain of RSK2 (P51812 whole entry): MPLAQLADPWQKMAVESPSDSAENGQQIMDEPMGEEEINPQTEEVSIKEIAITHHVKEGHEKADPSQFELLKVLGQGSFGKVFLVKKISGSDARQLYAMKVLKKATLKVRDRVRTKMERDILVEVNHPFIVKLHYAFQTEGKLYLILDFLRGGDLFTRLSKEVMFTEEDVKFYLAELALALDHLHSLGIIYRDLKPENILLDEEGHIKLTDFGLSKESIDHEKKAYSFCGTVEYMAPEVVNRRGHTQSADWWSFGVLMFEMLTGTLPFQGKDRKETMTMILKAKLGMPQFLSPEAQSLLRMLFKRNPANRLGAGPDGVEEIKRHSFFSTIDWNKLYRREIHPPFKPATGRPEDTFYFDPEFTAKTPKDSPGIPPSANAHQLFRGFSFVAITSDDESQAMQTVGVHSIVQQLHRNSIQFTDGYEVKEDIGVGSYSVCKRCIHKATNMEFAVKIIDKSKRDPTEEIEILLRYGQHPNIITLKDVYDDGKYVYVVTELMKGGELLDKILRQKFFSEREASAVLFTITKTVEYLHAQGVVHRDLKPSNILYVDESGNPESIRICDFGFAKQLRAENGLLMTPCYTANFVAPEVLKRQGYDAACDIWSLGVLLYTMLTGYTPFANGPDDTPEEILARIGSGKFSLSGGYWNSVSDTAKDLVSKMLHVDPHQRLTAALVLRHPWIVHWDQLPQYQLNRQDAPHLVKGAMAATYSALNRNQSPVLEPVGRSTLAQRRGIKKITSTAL
# BTK = BTK (Homo sapiens, UniProt Q06187); assay: IC50 for kinases of potential cross-over; type: biochemical
# Chain of BTK (Q06187 whole entry): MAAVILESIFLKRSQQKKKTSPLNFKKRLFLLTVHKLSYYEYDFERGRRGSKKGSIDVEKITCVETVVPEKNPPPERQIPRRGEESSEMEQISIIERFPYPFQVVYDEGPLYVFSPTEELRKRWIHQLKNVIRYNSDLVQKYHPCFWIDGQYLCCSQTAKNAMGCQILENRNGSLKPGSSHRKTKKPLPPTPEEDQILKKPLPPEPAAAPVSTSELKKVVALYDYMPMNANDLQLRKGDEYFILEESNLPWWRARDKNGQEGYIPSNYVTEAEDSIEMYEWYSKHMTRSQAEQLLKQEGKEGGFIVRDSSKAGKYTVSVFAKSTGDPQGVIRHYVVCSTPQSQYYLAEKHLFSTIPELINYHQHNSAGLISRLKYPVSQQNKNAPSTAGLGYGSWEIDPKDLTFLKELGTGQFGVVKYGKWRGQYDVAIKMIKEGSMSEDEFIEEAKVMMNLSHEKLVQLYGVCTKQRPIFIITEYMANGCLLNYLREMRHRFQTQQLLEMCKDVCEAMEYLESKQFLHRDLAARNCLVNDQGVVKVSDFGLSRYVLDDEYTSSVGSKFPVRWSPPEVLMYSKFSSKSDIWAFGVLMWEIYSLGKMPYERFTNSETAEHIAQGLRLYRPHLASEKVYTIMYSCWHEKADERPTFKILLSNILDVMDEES
# minipig = assay: 28-day minipig repeat exposure study: toxicology; type: in vivo; conditions: topical solution daily for 28 days, 0, 40, 80 and 160 mg/day
# Method in brief: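 GLP repeat-dose dermal study in minipigs. Topical solution given daily for 28 days at 0, 40, 80 and 160 mg/day. Left on skin 20–22 h each day, then the site was wiped clean with a moist towel. Dermal tolerability and toxicokinetics assessed.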
# [1] = system: participants with atopic dermatitis; assay: Phase 2a study ATI-1777-AD-201: safety; type: in vivo, human
# Method in brief: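 Adults with moderate/severe AD applied 2% solution or vehicle twice daily for 4 weeks. TEAEs: onset on/after first dose and before last dose […], counted once per preferred term and system organ class. Also assessed serious AEs, labs, vital signs, physical exams, 12-lead ECG. Full analysis set; safety reviewed every 4 weeks.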
# TXK = TXK (Homo sapiens, UniProt P42681); assay: IC50 for kinases of potential cross-over; type: biochemical
# Chain of TXK (P42681 whole entry): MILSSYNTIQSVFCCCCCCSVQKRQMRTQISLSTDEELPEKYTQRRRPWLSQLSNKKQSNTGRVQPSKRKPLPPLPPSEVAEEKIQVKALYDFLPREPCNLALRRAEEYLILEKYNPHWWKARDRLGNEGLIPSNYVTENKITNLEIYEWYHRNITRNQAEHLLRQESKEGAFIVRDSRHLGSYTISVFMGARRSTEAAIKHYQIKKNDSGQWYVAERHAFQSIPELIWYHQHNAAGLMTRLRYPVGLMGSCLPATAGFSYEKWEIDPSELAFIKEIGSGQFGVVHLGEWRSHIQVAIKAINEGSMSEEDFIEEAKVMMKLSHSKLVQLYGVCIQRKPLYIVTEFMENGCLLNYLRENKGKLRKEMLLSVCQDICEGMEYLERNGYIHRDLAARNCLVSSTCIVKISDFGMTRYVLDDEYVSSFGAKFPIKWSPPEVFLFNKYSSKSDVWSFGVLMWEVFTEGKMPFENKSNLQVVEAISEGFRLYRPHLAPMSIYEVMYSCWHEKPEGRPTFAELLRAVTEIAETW
# Jak1/2 = assay: Inhibition of IFN-γ-induced STAT phosphorylation in PBMCs; type: cell-based; conditions: Homo sapiens, PBMC, read-out: IC50 Mean ± SD
# Method in brief: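 Ficoll-isolated human PBMCs, cryopreserved, thawed into RPMI/10% heat-inactivated FBS assay medium, 200,000 cells/well. Serially diluted test compound (final 20 μM to 2 × 10−6 μM) or 0.1% DMSO vehicle preincubated 1 h at 37 °C. Cytokine then added for 5–10 min, followed by 30 min shaking at 4 °C and lysis. Phospho-STAT5/STAT4 by MSD immunoassay, phospho-STAT1 by ELISA. IC50 reported as mean ± SD.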
# [2] = Metabolic stability in liver microsomes; type: in vitro ADME; conditions: minipig
# Method in brief: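 Test compound from 1 mM DMSO solution preincubated 5 min with dog, human, monkey, rat or minipig liver microsomes. NADPH (10 mM) then added. Reactions stopped at 0, 5, 15 and 30 min with 0.05% formic acid in acetonitrile containing loperamide internal standard. Supernatants analysed by LC-MS/MS; n = 1 per microsome species.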
# Jak1/3 = assay: IC50 of ATI-1777 for inhibiting Jak1/3 used as plasma reference level; conditions: reference level for plasma concentrations; assay not described
# [3] = TEAE, full analysis set, n = 23
# Chain of Jak1 (P23458 875-1153 limits assumed): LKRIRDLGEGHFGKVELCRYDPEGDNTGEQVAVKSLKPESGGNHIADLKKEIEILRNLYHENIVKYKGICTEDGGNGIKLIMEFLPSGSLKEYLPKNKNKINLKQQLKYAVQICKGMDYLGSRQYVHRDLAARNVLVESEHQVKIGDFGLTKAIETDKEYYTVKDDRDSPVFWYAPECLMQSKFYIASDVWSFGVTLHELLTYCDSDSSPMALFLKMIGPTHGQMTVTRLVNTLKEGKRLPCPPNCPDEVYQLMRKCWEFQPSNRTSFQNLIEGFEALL
smiles,measurement,setting,value
"CCOC(=O)c1cnc2[nH]ccc2c1N[C@@H]1CCCN(C(=O)CC#N)C1 [ATI-1777, ethyl (R)-4-((1-(2-cyanoacetyl)piperidin-3-yl)amino)-1H-pyrrolo[2,3-b]pyridine-5-carboxylate]",IC50,Jak1,1.5 nM
same,Fold Selectivity,Jak1; Jak1 reference line of Table 2,1 fold
same,IC50,RSK2,1050 nM
same,Fold Selectivity,RSK2; RSK2 vs Jak1 (= 1),700 fold
same,IC50,BTK,210 nM
same,Fold Selectivity,BTK; BTK vs Jak1 (= 1),140 fold
same,ATI-1777–related effects / adverse effects,minipig,No ATI-1777–related effects were noted at any dose; also recorded: did not present any adverse effects
same,"deaths, serious adverse events, TEAEs of special interest","[1]; 2% topical solution twice daily, 4 weeks",No deaths or serious adverse events were reported; also recorded: No deaths or treatment-emergent AEs (TEAEs) of special interest; also recorded: No deaths or serious AEs were reported
same,"AEs reported, proportion of participants","[1]; 2% topical solution twice daily, 4 weeks, n = 23",39.1%
same,"Acrochordon, Number of Events","[1]; TEAE, PT, n = 23",1
same,"Acrochordon, Number of Subjects","[1]; TEAE, PT, n = 23",1 (4.3) n (%)
same,"Amylase increased, Number of Events","[1]; TEAE, PT, n = 23",1
same,"Amylase increased, Number of Subjects","[1]; TEAE, PT, n = 23",1 (4.3) n (%)
same,"Application site irritation, Number of Events","[1]; TEAE, PT, n = 23",0
same,"Application site irritation, Number of Subjects","[1]; TEAE, PT, n = 23",0 n (%)
same,"Application site pruritus, Number of Events","[1]; TEAE, PT, n = 23",1
same,"Application site pruritus, Number of Subjects","[1]; TEAE, PT, n = 23",1 (4.3) n (%)
same,"Atrial fibrillation, Number of Events","[1]; TEAE, PT, n = 23",1
same,"Atrial fibrillation, Number of Subjects","[1]; TEAE, PT, n = 23",1 (4.3) n (%)
same,"Blood CPK increased, Number of Events","[1]; TEAE, PT, n = 23",2
same,"Blood CPK increased, Number of Subjects","[1]; TEAE, PT, n = 23",2 n (%) and 2 (8.7) n (%)
same,"COVID-19, Number of Events","[1]; TEAE, PT, n = 23",0
same,"COVID-19, Number of Subjects","[1]; TEAE, PT, n = 23",0 n (%)
same,"Candida infection, Number of Events","[1]; TEAE, PT, n = 23",1
same,"Candida infection, Number of Subjects","[1]; TEAE, PT, n = 23",1 (4.3) n (%)
same,"Dizziness, Number of Events","[1]; TEAE, PT, n = 23",1
same,"Dizziness, Number of Subjects","[1]; TEAE, PT, n = 23",1 (4.3) n (%)
same,"Folliculitis, Number of Events","[1]; TEAE, PT, n = 23",1
same,"Folliculitis, Number of Subjects","[1]; TEAE, PT, n = 23",1 (4.3) n (%)
same,"Food poisoning, Number of Events","[1]; TEAE, PT, n = 23",1
same,"Food poisoning, Number of Subjects","[1]; TEAE, PT, n = 23",1 (4.3) n (%)
same,"Headache, Number of Events","[1]; TEAE, PT, n = 23",2
same,"Headache, Number of Subjects","[1]; TEAE, PT, n = 23",2 n (%) and 2 (8.7) n (%)
same,"Lipase increased, Number of Events","[1]; TEAE, PT, n = 23",1
same,"Lipase increased, Number of Subjects","[1]; TEAE, PT, n = 23",1 (4.3)1 n (%)
same,"Oropharyngeal pain, Number of Events","[1]; TEAE, PT, n = 23",0
same,"Oropharyngeal pain, Number of Subjects","[1]; TEAE, PT, n = 23",0 n (%)
same,"Pharyngitis streptococcal, Number of Events","[1]; TEAE, PT, n = 23",0
same,"Pharyngitis streptococcal, Number of Subjects","[1]; TEAE, PT, n = 23",0 n (%)
same,"Rash, Number of Events","[1]; TEAE, PT, n = 23",0
same,"Rash, Number of Subjects","[1]; TEAE, PT, n = 23",0 n (%)
same,"SARS-CoV-2 test positive, Number of Events","[1]; TEAE, PT, n = 23",0
same,"SARS-CoV-2 test positive, Number of Subjects","[1]; TEAE, PT, n = 23",0 n (%)
same,"Sinus congestion, Number of Events","[1]; TEAE, PT, n = 23",0
same,"Sinus congestion, Number of Subjects","[1]; TEAE, PT, n = 23",0 n (%)
same,"Skin fragility, Number of Events","[1]; TEAE, PT, n = 23",0
same,"Skin fragility, Number of Subjects","[1]; TEAE, PT, n = 23",0 n (%)
same,"Somnolence, Number of Events","[1]; TEAE, PT, n = 23",0
same,"Somnolence, Number of Subjects","[1]; TEAE, PT, n = 23",0 n (%)
same,"Tinea infection, Number of Events","[1]; TEAE, PT, n = 23",1
same,"Tinea infection, Number of Subjects","[1]; TEAE, PT, n = 23",1 (4.3) n (%)
same,"Transaminases increased, Number of Events","[1]; TEAE, PT, n = 23",1
same,"Transaminases increased, Number of Subjects","[1]; TEAE, PT, n = 23",1 (4.3) n (%)
same,"Urinary tract infection, Number of Events","[1]; TEAE, PT, n = 23",1
same,"Urinary tract infection, Number of Subjects","[1]; TEAE, PT, n = 23",1 n (%) and 1 (4.3) n (%)
same,"Cardiac disorders, Number of Events","[1]; TEAE, SOC, n = 23",1
same,"Cardiac disorders, Number of Subjects","[1]; TEAE, SOC, n = 23",1 (4.3) n (%)
same,"Gastrointestinal disorders, Number of Events","[1]; TEAE, SOC, n = 23",1
same,"Gastrointestinal disorders, Number of Subjects","[1]; TEAE, SOC, n = 23",1 (4.3) n (%)
same,"General disorders and administration site conditions, Number of Events","[1]; TEAE, SOC, n = 23",1
same,"General disorders and administration site conditions, Number of Subjects","[1]; TEAE, SOC, n = 23",1 (4.3) n (%)
same,"Infections and infestations, Number of Events","[1]; TEAE, SOC, n = 23",4
same,"Infections and infestations, Number of Subjects","[1]; TEAE, SOC, n = 23",3 (13.0) n (%)
same,"Investigations, Number of Events","[1]; TEAE, SOC, n = 23",5
same,"Investigations, Number of Subjects","[1]; TEAE, SOC, n = 23",3 (13.0) n (%)
same,"Neoplasms benign, malignant, and unspecified (including cysts and polyps), Number of Events","[1]; TEAE, SOC, n = 23",1
same,"Neoplasms benign, malignant, and unspecified (including cysts and polyps), Number of Subjects","[1]; TEAE, SOC, n = 23",1 (4.3) n (%)
same,"Nervous system disorders, Number of Events","[1]; TEAE, SOC, n = 23",3
same,"Nervous system disorders, Number of Subjects","[1]; TEAE, SOC, n = 23",3 (13.0) n (%)
same,"Respiratory, thoracic, and mediastinal disorders, Number of Events","[1]; TEAE, SOC, n = 23",0
same,"Respiratory, thoracic, and mediastinal disorders, Number of Subjects","[1]; TEAE, SOC, n = 23",0 n (%)
same,"Skin and subcutaneous tissue disorders, Number of Events","[1]; TEAE, SOC, n = 23",0
same,"Skin and subcutaneous tissue disorders, Number of Subjects","[1]; TEAE, SOC, n = 23",0 n (%)
same,"Any AE, Number of Events",[1]; [3],16
same,"Any AE, Number of Subjects",[1]; [3],9 (39.1) n (%)
same,participants who discontinued study participation owing to TEAEs,[1]; n = 23,No participants
same,TEAE related to study treatment,[1]; one related TEAE in the group,mild application site pruritus
same,IC50,TXK,351 nM
same,Fold Selectivity,TXK; TXK vs Jak1 (= 1),234 fold
same,IC50,Jak1/2,97 ± 34 nM
same,CLint scaled,[2],365 mL/min/kg
same,microsomal CLint,[2],295 µL/min/mg
same,half-life,"[2]; T1/2, Study 1, n = 1",2.85 min
same,half-life,"[2]; T1/2, Study 2, n = 1",5 min
same,IC50 of ATI-1777 for inhibiting Jak1/3,Jak1/3,0.045 µg/mL

# Source: article PMC10825549 (JID Innovations, 2023)
